High-throughput results deposited in PubChem BioAssay by The Scripps Research Institute Molecular Screening Center.
NPY1 pot ag: potentiators or agonists of human neuropeptide Y receptor Y1. actives 0.37% (n = 220,000). P25929. NPY-Y1 expressing cells, potentiator/agonist activation. activation, % at 3.6 µM; in the data active = activation above about 33%, passing the limit was not always enough;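 note: cells stimulated with NPY at EC10 then isoproterenol at EC100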
NPY-Y2 antag: NPY-Y2 (human) receptor antagonism; P49146; NPY-Y2 expressing cells, antagonist mode; inhibition, % at 2.7 µM; actives 0.99% (n = 140,000); AID 793; in the data active = inhibition above about 17%
Hsp70 act: Hsp70 transcriptional activation, primary screen; actives 0.04% (n = 200,000); HeLa Hsp70 promoter luciferase reporter, luminescence; scaled: vehicle 0, proteasome-inhibitor control 100%; activation, % at 10 µM;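 active = activation above the mean across all tested compounds plus 3 SD, cutoff set per campaign, cut at about 5.5% in these data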
NPY-Y1 antag: NPY-Y1 (human) receptor antagonism; P25929; HEK293-CNG Y1 cells, membrane potential fluorescence; NPY at EC95, then isoproterenol; inhibition, % at 3.6 µM; actives 1% (n = 200,000);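 active = inhibition above the campaign mean inhibition of all tested compounds plus 3 SD, cut at about 20% in these data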
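Material: HEK293 Y1/CNG channel cell line | Also added: NPY (25 nM), isoproterenol (1 µM), Ro 20-1724 (25 µM) | Compound: One concentration, 3.6 µM, in 0.4% DMSO | Schedule: 3 h dye uptake, 1 h room-temperature compound, 45 min post-isoproterenol | Signal: Membrane-potential fluorescent dye readout | Read-out: % inhibition of NPY effect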
NPY-Y2 PAM-ag: potentiates or activates human NPY-Y2 receptor; P49146; cells expressing NPY-Y2, potentiator/agonist read-out; activation, % at 3.6 µM; actives 0.45% (n = 220,000); AID 1359; in the data active = activation above about 27%;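 note: cells stimulated with NPY near EC25 plus isoproterenol at EC100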
Wee1 degr inh: human Wee1 degradation inhibition, primary screen; P30291; HeLa Luc-Wee1K328M stability, luciferase luminescence; 100% = proteasome inhibitor MG132 effect; reporter increase, % at 5 µM; actives 1.2% (n = 220,000);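 active = activation above the mean of all tested compounds plus 3 SD, set per screening run, cut at about 8.8% in these data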;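 note: cells exposed to compound for 20 h before luminescence read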
Target sequence (P30291 whole entry K328M): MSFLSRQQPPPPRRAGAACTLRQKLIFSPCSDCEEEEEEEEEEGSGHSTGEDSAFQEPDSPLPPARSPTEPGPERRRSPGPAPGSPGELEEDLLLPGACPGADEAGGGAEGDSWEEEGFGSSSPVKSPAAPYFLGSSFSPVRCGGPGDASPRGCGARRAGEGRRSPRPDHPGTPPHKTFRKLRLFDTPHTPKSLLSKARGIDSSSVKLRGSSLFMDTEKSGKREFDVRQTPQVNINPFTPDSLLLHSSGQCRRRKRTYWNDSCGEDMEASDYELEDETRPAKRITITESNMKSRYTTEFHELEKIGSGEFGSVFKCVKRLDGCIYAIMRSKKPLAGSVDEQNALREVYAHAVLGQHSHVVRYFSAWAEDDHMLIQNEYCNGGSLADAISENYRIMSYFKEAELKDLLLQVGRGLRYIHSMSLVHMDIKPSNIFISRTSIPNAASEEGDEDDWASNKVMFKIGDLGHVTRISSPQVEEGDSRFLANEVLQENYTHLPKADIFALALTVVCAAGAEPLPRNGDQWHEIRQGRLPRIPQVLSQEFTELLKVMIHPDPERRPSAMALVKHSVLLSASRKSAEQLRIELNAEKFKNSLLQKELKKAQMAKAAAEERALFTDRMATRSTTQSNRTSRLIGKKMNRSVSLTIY
NPY1 antag ctr: counter-screen for NPY-Y2 antagonists: human NPY-Y1 antagonism. shares compounds with NPY-Y2 antag. cell-based NPY-Y1 antagonism counterscreen. inhibition, % at 3.6 µM. actives 19% (n = 710). AID 1256; in the data active = inhibition above about 20%;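 note: cells challenged with NPY then isoproterenol with cAMP sensed through a CNG channel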
NPY2 antag conf: human NPY-Y2 antagonism, confirmation; HEK293 NPY-Y2 CNG channel, membrane potential fluorescence; shares compounds with NPY-Y2 antag; AID 1257; inhibition, % at 2.8 µM; actives 32% (n = 710);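 active = mean inhibition of triplicate wells above the hit cutoff set in the primary screen, cut at about 17% in these data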
Each line names hits and unclear results; the compound was inactive in the other large screens (follow-up assays come after a bar, where shown). The list is not random: actives were taken first. Their share in the collection is about 3%.

Nc1c2c(nc3sc4c(c13)CCCC4)CCCCCC2	NPY-Y2 antag 19 | NPY1 antag ctr inactive | NPY2 antag conf 18
Cc1cc(N/N=C/c2ccncc2)nc2ccccc12	none (no result: NPY-Y2 antag)
O=C1NC2(CCSC2)C(=O)N1CC(=O)N(Cc1ccccc1)C1CCS(=O)(=O)C1 (stereo not given)	none (no result: NPY-Y2 antag, Hsp70 act, NPY-Y1 antag)
CN(/N=C/c1ccncc1)C1=NS(=O)(=O)c2ccccc21	NPY-Y2 antag 21 | NPY1 antag ctr inactive | NPY2 antag conf inactive
CC(C)CCn1c(-c2nonc2N)nc2ccccc21	NPY-Y2 antag 18 | NPY1 antag ctr inactive | NPY2 antag conf inactive
Nc1ccc2nc(SCc3cccc(F)c3)sc2c1	none (no result: NPY-Y2 antag)
c1ccc(-c2c(-c3ccccc3)n(Cc3ccco3)c3ncnc(NCCCn4ccnc4)c23)cc1	NPY-Y2 antag 29 | NPY1 antag ctr inactive | NPY2 antag conf inactive
COc1ccc(OC)c(C(c2nnnn2C2CCCC2)N2CCN(c3ccc(F)cc3)CC2)c1 (stereo not given)	none
c1ccc(N(c2ccccc2)c2nc(-n3ccnc3)nc(-n3ccnc3)n2)cc1	NPY-Y2 antag 23 | NPY1 antag ctr inactive | NPY2 antag conf inactive
Cc1ccc(C(=O)CNc2cccc([N+](=O)[O-])c2)cc1	none (no result: NPY-Y2 antag)
COCCNS(=O)(=O)c1cc(OC)c(Cl)cc1Cl	none
Cc1cc(C(=O)Cn2nnc(-c3ccc(Cl)cc3)n2)c(C)n1CC1CCCO1 (stereo not given)	NPY-Y2 antag 20 | NPY1 antag ctr inactive | NPY2 antag conf inactive
Cc1ccc(/C=C/C(=O)N2CCN(c3cccc(C(F)(F)F)c3)CC2)cc1	NPY-Y2 antag 21 | NPY1 antag ctr 21 | NPY2 antag conf inactive
c1ccc(CSc2nnc(-c3cccs3)n2Cc2ccco2)cc1	NPY-Y2 antag 19 | NPY1 antag ctr inactive | NPY2 antag conf inactive
CCCCNC(=S)NC(C)(C)CO	none (no result: NPY-Y2 antag)
CC(Oc1ccc(-c2ccccc2)c(F)c1)c1ccn(S(=O)(=O)c2ccc(Br)cc2)n1 (stereo not given)	none
O=C(Nc1ccc2c(c1)OCO2)c1nn(-c2ccccc2)c(=O)c2ccccc12	NPY-Y2 antag 17 | NPY1 antag ctr inactive | NPY2 antag conf inactive
CCN1C(=O)C(Cc2nc3ccccc3c(=O)n2-c2ccccc2)c2ccccc21 (stereo not given)	NPY-Y2 antag 23 | NPY1 antag ctr inactive | NPY2 antag conf inactive
COCc1cc(C)nc2sc(C(=O)NCCO)c(-n3cccc3)c12	none (no result: NPY-Y2 antag)
O=C(NN1C(=O)C2C3CCC(O3)C2C1=O)c1ccco1 (stereo not given)	none
COc1ccc(OCC(=O)Nc2cccc3cccnc23)cc1	NPY-Y2 antag 48 | NPY1 antag ctr inactive | NPY2 antag conf 24
O=[N+]([O-])c1ccc(Cl)cc1Sc1ccccn1	none
O=c1oc(Nc2cccc(F)c2)nc2ccccc12	none
O=C(CC1CC2CCC1C2)OCC(=O)c1c[nH]c2ccccc12 (stereo not given)	none
CCOC(=O)C(C(C)=O)C(c1ccc(OCCC(C)C)cc1)C(C(C)=O)C(=O)OCC (stereo not given)	NPY-Y2 antag 22 | NPY1 antag ctr inactive | NPY2 antag conf inactive
CN(/C(=N/S(=O)(=O)c1ccccc1)c1ccccc1)S(=O)(=O)c1ccccc1	none
COc1ccc(OCC(O)Cn2c(=N)n(CCN3CCOCC3)c3ccccc32)cc1 (stereo not given)	none
Cc1n[nH]c(C)c1S(=O)(=O)N(CC(=O)Nc1ccc2c(c1)OCCO2)c1ccc(C(C)C)cc1	none
Cc1ccc(S(=O)(=O)C(c2ccccc2)c2c(C)noc2C)cc1 (stereo not given)	NPY-Y2 antag 17 | NPY1 antag ctr inactive | NPY2 antag conf 57
CCCCCSc1nnc(-c2ccccc2N)c(=O)[nH]1	NPY-Y2 antag 19 | NPY1 antag ctr inactive | NPY2 antag conf inactive
